Activity calls are given as the source filed them. The rule behind the calls is not given here.
Legend:
[1] = biological target: Histamine H3 receptor (Cavia porcellus) (UniProt Q9JI35); test: Antagonist activity at histamine H3 receptor in electrically-stimulated guinea pig ileum assessed as inhibition of (R)-alpha-methylhistamine-induced twitch contraction in presence of 1 uM mepyramine; type: functional, tissue-based
Method in brief: (§1)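 Guinea-pig ileum, electrically stimulated (0.1 Hz, 1 ms, submaximal voltage). Twitch inhibition by cumulative (R)-α-methylhistamine (1 nM to 1 µM) with 1 µM mepyramine present. Compounds tested at 1 nM to 30 µM. Potency as pKB from Furchgott's equation, or as pD2′ (Van Rossum) for non-surmountable antagonism.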

[2] = biological target: Histamine H1 receptor (Cavia porcellus) (UniProt P31389); test: Antagonist activity at histamine H1 receptor in guinea pig terminal ileum; type: functional, tissue-based
Sequence of Histamine H1 receptor (Cavia porcellus) (P31389 whole entry): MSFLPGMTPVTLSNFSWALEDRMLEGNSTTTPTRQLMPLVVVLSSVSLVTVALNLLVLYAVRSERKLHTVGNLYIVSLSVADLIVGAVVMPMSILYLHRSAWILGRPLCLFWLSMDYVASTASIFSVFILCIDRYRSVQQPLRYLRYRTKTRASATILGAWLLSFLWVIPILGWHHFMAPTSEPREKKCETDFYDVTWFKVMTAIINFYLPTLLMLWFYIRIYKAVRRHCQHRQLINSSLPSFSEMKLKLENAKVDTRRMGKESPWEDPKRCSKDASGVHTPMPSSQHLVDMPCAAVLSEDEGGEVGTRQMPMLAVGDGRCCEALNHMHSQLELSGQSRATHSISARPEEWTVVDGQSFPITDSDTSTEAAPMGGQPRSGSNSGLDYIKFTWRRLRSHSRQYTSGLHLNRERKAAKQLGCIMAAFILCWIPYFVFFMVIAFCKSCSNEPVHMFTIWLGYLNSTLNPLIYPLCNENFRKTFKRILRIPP
Method in brief: (§2)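 Guinea-pig (250–350 g) terminal ileum (H1) suspended isometrically in Krebs–Henseleit at 37 °C, aerated 95% O2–5% CO2. Cumulative histamine curves (1 nM to 1 µM) run without and with compound up to 10 µM. pKB (apparent pA2) from Furchgott's equation; pD2′ from Van Rossum's equation when antagonism was non-surmountable.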

[3] = biological target: Histamine H3 receptor (Rattus norvegicus, UniProt Q9QYN8); test: Displacement of [3H]RAMHA from histamine H3 receptor in Wistar rat brain membrane; type: cell membranes
Sequence of Histamine H3 receptor (Rattus norvegicus, UniProt Q9QYN8) (Q9QYN8 whole entry): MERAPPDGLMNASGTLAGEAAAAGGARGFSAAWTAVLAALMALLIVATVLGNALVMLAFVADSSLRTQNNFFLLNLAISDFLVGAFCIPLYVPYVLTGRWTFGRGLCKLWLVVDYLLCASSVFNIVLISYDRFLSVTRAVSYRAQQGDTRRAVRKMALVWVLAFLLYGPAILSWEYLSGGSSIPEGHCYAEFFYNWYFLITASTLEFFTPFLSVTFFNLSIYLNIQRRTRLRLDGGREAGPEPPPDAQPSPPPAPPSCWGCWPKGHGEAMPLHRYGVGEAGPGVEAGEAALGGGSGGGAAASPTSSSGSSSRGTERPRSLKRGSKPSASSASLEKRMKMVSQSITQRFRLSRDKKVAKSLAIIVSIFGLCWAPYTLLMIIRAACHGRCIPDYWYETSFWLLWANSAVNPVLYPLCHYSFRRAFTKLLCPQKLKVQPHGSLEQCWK
Method in brief: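 Membranes from male Wistar rat brain (150–200 g) incubated 45 min with 0.5 nM [3H]RAMHA and compound (0.03 nM to 10 µM) in 50 mM Tris–HCl pH 7.4, 50 mM NaCl, 0.5 mM EDTA. Vacuum filtration, two ice-cold buffer rinses. Nonspecific binding set with 10 µM thioperamide. pKi by Cheng–Prusoff.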

[4] = test system: SK-N-MC; test: Cytotoxicity against human SK-N-MC cells at 10 uM after 6 hrs by MTT test; type: functional, cell-based
Method in brief: (§3)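 MTT viability test: SK-N-MC cells held 6 h with compound (1–10 µM) or vehicle. MTT (5 mg/ml stock) added for 3 h, cells washed in PBS, formazan dissolved in 0.1 N HCl in isopropanol, absorbance read at 570 nm. Viability given relative to control.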

[5] = biological target: T1, Histamine H3 receptor (Homo sapiens, UniProt Q9Y5N1); test: Antagonist activity at human histamine H3 receptor expressed in SK-N-MC cells by CRE-mediated beta-galactosidase reporter gene assay administered 10 mins before (R)-alpha-methylhistamine challenge after 6 hrs; type: functional, cell-based
T1 sequence (Q9Y5N1 whole entry): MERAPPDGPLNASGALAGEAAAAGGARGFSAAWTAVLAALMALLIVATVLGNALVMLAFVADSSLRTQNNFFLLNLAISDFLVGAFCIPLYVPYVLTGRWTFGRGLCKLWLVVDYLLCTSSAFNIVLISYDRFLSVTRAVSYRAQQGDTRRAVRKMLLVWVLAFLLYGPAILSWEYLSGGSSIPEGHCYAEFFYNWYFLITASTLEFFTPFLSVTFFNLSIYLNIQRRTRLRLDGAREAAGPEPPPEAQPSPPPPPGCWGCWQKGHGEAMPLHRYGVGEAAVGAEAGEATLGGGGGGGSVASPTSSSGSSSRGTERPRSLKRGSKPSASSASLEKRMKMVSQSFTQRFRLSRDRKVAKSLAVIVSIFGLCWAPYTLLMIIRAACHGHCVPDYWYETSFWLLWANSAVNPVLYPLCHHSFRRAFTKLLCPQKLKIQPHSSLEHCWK
Method in brief: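 SK-N-MC cells stably carrying human H3 and a β-galactosidase reporter. Compound added to medium, forskolin 5 min later, then (R)-α-methylhistamine 10 min after compound; 6 h at 37 °C. Cells lysed in phosphate assay buffer (pH 8) with 0.5% Triton and 40 mM β-mercaptoethanol; β-galactosidase read at 570 nm. Means of 4–6 experiments.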

[6] = test system: SK-N-MC; test: Cytotoxicity against human SK-N-MC cells at 1 uM after 6 hrs by MTT test; type: functional, cell-based; method in brief: as §3
[7] = biological target: T1, Histamine H3 receptor; test: Displacement of [3H]RAMHA from human histamine H3 receptor expressed in SK-N-MC cells; type: cell-based
Method in brief: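 SK-N-MC membranes bearing human H3 incubated 60 min at room temperature with 0.5 nM [3H]-(R)-α-methylhistamine and competitor (0.01 nM to 10 µM). Rapid filtration, two washes in ice-cold 50 mM Tris–HCl/5 mM EDTA. Nonspecific binding with 10 µM histamine. pKi via Cheng–Prusoff; means of 4–6 experiments.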

[8] = biological target: Histamine H2 receptor (Cavia porcellus, UniProt P47747); test: (§4) Antagonist activity at histamine H2 receptor in guinea pig atrium assessed as changes in rate of spontaneous beat; type: functional, tissue-based, Cardiac atrium
Sequence of Histamine H2 receptor (P47747 whole entry): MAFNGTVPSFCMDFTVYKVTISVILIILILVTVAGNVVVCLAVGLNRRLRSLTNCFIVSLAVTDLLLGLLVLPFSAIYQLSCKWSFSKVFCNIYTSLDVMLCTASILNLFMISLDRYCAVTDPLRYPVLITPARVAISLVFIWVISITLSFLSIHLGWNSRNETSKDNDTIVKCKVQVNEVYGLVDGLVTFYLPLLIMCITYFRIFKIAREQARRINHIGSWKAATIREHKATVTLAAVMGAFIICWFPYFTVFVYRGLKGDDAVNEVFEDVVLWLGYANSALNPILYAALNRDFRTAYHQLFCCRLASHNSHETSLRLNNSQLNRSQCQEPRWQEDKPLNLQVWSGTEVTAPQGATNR
Method in brief: (§5)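 Guinea-pig atria (H2) in Ringer–Locke at 31 °C (mM: NaCl 154.0, KCl 5.6, CaCl2 1.08, NaHCO3 5.95, glucose 11.1), gassed 95% O2–5% CO2. Spontaneous beating rate recorded by cardiotachograph. Cumulative dimaprit curves (0.1–100 µM) run without and with compound up to 10 µM. Affinity given as pKB by Furchgott, or as pD2′ by Van Rossum if non-surmountable.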

[9] = biological target: Histamine H2 receptor (Cavia porcellus) (UniProt P47747); test: Antagonist activity at histamine H2 receptor in guinea pig atrium assessed as changes in rate of spontaneous beat at upto 3 uM; type: functional, tissue-based; conditions: Cardiac atrium; method in brief: as §5
Sequence of Histamine H2 receptor (Cavia porcellus) (P47747 whole entry): as above

[10] = biological target: T2, Histamine H4 receptor (Homo sapiens, UniProt Q9H3N8); test: Displacement of [3H]histamine from human histamine H4 receptor expressed in SK-N-MC cells at upto 10 uM
T2 sequence (Q9H3N8 whole entry): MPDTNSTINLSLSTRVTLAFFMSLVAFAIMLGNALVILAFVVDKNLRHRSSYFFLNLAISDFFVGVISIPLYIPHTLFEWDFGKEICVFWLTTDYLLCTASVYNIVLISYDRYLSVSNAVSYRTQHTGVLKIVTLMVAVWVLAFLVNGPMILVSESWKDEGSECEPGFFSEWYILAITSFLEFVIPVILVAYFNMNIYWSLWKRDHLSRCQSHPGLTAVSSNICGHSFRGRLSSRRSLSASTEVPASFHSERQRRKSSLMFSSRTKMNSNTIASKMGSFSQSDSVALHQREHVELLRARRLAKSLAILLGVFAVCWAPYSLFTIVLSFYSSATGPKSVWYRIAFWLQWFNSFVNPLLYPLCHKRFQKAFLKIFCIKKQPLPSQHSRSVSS

[11] = biological target: Histamine H1 receptor (Cavia porcellus) (UniProt P31389); test: Antagonist activity at histamine H1 receptor in guinea pig terminal ileum at upto 10 uM; type: functional, tissue-based; method in brief: as §2
[12] = biological target: T3, Acetylcholinesterase (Rattus norvegicus) (UniProt P37136); test: Inhibition of acetylcholinesterase in Wistar rat brain homogenate at upto 10 uM by Ellman's method; type: tissue-based
T3 sequence (whole entry): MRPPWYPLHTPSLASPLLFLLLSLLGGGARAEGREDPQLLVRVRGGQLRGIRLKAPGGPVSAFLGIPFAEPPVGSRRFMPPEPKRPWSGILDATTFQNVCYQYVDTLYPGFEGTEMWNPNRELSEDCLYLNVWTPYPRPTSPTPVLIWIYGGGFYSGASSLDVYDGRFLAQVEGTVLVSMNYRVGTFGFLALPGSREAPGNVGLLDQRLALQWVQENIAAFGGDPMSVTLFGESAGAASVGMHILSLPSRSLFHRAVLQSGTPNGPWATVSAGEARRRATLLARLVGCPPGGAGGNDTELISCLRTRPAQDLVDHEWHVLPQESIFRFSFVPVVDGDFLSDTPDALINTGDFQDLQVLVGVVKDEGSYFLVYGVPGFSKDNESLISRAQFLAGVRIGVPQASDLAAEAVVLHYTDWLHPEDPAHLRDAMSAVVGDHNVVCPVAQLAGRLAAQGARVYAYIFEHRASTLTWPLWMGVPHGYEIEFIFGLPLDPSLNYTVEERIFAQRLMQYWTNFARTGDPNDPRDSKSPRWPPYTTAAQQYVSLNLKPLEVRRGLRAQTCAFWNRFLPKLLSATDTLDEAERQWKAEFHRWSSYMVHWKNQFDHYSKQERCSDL

[13] = biological target: T4, Acetylcholinesterase (Rattus norvegicus, UniProt P37136); test: Inhibition of acetylcholinesterase in Wistar rat brain homogenate by Ellman's method; type: tissue-based
T4 sequence (P37136 whole entry): T3 sequence (whole entry)

[14] = biological target: T3, Acetylcholinesterase (Rattus norvegicus); test: Inhibition of acetylcholinesterase in Wistar rat brain homogenate at upto 1 to 100 uM by Ellman's method; type: tissue-based
Method in brief: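 Male Wistar rat (150–200 g) brain homogenate in 0.1 M phosphate buffer (pH 8.0) with DTNB (5 mM) and compound at 1–100 µM. Reaction started at 37 °C by adding acetylthiocholine (75 mM solution) and stopped after 15 min with 4% formalin. 5-Thio-2-nitrobenzoate absorbance at 412 nm. Percent inhibition versus control; reported as pIC50.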

[15] = biological target: T2, Histamine H4 receptor; test: Displacement of [3H]histamine from human histamine H4 receptor expressed in SK-N-MC cells
[16] = biological target: Histamine H2 receptor (Cavia porcellus) (UniProt P47747); test: Antagonist activity at histamine H2 receptor in guinea pig atrium assessed as changes in rate of spontaneous beat at upto 1 uM; type: functional, tissue-based; conditions: Cardiac atrium; method in brief: as §5
[17] = biological target: Histamine H2 receptor (Cavia porcellus) (UniProt P47747); test: Antagonist activity at histamine H2 receptor in guinea pig atrium assessed as changes in rate of spontaneous beat at upto 10 uM; type: functional, tissue-based; conditions: Cardiac atrium; method in brief: as §5
[18] = biological target: Histamine H3 receptor (Cavia porcellus) (UniProt Q9JI35); test: Antagonist activity at histamine H3 receptor in electrically-stimulated guinea pig ileum assessed as inhibition of (R)-alpha-methylhistamine-induced twitch contraction at upto 1 uM in presence of 1 uM mepyramine; type: functional, tissue-based; method in brief: as §1
[19] = biological target: Histamine H1 receptor (Cavia porcellus) (UniProt P31389); test: Antagonist activity at histamine H1 receptor in guinea pig terminal ileum at upto 1 uM; type: functional, tissue-based; method in brief: as §2
[20] = biological target: Histamine H2 receptor (Cavia porcellus) (UniProt P47747); test: as §4; type: functional, tissue-based; conditions: Cardiac atrium; method in brief: as §5
[21] = biological target: Histamine H2 receptor (Cavia porcellus) (UniProt P47747); test: Antagonist activity at histamine H2 receptor in guinea pig atrium assessed as changes in rate of spontaneous beat at upto 0.1 uM; type: functional, tissue-based; conditions: Cardiac atrium; method in brief: as §5

Sequence of Histamine H3 receptor (Cavia porcellus) (Q9JI35 whole entry): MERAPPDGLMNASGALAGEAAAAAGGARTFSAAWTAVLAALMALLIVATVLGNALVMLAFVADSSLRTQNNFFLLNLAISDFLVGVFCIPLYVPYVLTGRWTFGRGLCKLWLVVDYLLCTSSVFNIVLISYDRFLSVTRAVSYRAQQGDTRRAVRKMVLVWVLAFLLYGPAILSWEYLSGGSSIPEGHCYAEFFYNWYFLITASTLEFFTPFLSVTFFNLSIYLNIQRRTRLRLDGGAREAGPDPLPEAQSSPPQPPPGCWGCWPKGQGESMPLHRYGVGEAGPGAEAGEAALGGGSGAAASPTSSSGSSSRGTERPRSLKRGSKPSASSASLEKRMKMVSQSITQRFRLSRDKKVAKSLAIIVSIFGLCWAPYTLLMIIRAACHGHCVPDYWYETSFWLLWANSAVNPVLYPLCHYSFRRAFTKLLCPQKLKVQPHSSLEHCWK

| SMILES | pKb [1] | pKb [2] | Ki [3] [nM] | Activity [4] | pKb [5] | Activity [6] | Ki [7] [nM] | Activity [10] | Activity [12] | IC50 [13] [nM] | inhibition [14] [%] | pD2 [2] | Ki [15] [nM] | Activity [16] | also measured |
| --- | --- | --- | --- | --- | --- | --- | --- | --- | --- | --- | --- | --- | --- | --- | --- |
| CCCN(CCC)Cc1ccc(-c2ccc(CN(CCC)CCC)cc2)cc1 | 8.78 | 5.54 | 3.16 | Not toxic | 7.8 | Not toxic | 9.33 |  |  |  |  |  |  |  | EC50 [8]: 3390 nM |
| CN(C)Cc1ccc(-c2ccc(CN3CCCCC3)cc2)cc1 | 9.05 |  | 1.32 | Not toxic | 8.92 | Not toxic | 2.19 | inactive | inactive |  |  |  |  |  | Activity [9]: inactive; Activity [11]: inactive |
| CN(Cc1ccc(-c2ccc(CN(C)C3CCCCC3)cc2)cc1)C1CCCCC1 | 7.45 |  |  | Not toxic | 7.27 | Not toxic |  |  |  | 1660 | 57 | 5.24 | 6460 | inactive |  |
| c1cc(-c2ccc(CN3CCCCC3)cc2)ccc1CN1CCCCC1 | 8.58 |  |  | Not toxic | 8.77 | Not toxic | 3.39 |  |  | 5890 | 82 | 4.84 | 25100 |  | Activity [17]: inactive |
| CCCCCNCc1ccc(-c2ccc(CNCCCCC)cc2)cc1 |  |  |  | Not toxic | 6.51 | Not toxic |  |  | inactive |  |  |  | 6460 | inactive | Activity [18]: inactive; Activity [19]: inactive |
| c1cc(-c2ccc(CCN3CCCCC3)cc2)ccc1CCN1CCCCC1 | 8.43 | 5.32 |  | Not toxic | 8.5 | Not toxic |  | inactive | inactive |  |  |  |  |  | pKb [20]: 6.38 |
| CC(=O)N1CCN(Cc2ccc(-c3ccc(CN4CCN(C(C)=O)CC4)cc3)cc2)CC1 |  |  |  | Not toxic | 6.7 | Not toxic |  | inactive | inactive |  |  | 4.81 |  |  | Activity [17]: inactive; Activity [18]: inactive |
| CC1CC(C)CN(Cc2ccc(-c3ccc(CN4CCCCC4)cc3)cc2)C1 (centres undefined) | 9.02 | 6.15 | 2.4 | Not toxic | 8.48 | Not toxic | 0.871 | inactive |  | 2400 | 91 |  |  |  | Activity [9]: inactive |
| N#Cc1ccc(OCc2ccc(-c3ccc(CN4CCCCC4)cc3)cc2)cc1 | 7.27 |  | 70.8 | Not toxic | 7.27 | Not toxic | 75.9 | inactive | inactive |  |  |  |  | inactive | Activity [11]: inactive |
| CN(Cc1ccccc1)Cc1ccc(-c2ccc(CN3CCCCC3)cc2)cc1 | 7.34 |  | 14.1 | Not toxic | 7.98 | Not toxic | 6.76 | inactive |  | 3160 | 79 | 4.75 |  |  | Activity [21]: inactive |
| CC1CC(C)CN(Cc2ccc(-c3ccc(CN4CC(C)CC(C)C4)cc3)cc2)C1 (centres undefined) |  |  |  | Not toxic | 6.19 | Not toxic |  |  | inactive |  |  | 5.08 | 13800 |  | Activity [17]: inactive |
| c1cc(-c2ccc(CNC3CCCCC3)cc2)ccc1CNC1CCCCC1 | 5.82 |  |  | Not toxic | 6.54 | Not toxic |  | inactive |  | 5130 | 70 |  |  | inactive | Activity [19]: inactive |
| CC1CCN(CCc2ccc(-c3ccc(CCN4CCC(C)CC4)cc3)cc2)CC1 | 7.43 | 5.85 | 55 | Not toxic | 8.17 | Not toxic | 16.6 | inactive | inactive |  |  |  |  |  | Activity [21]: inactive |
